Results reported in publication PMC3994405 (Clinical cancer research : an official journal of the …, 2014).
Read-outs that look alike come from different tables or passages of the source.

Test system: peptide-MHC reactive CD8 T cells in PBLs from healthy donors
Assay type: cell-based, human
Details: PBLs after enrichment and 2-3 weeks culture
Summary of the method: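 PBLs washed in PBS with 2% FBS and stained with 0.1ug of each PE-coupled peptide-MHC multimer, 1h at 4°C. Anti-PE microbeads were added for 15 min, then magnetic column capture. Enriched cells were expanded 2–3 weeks in X-vivo with 5% human serum, 100 U/ml IL-2, 15 ng/ml IL-15, autologous negative-fraction feeders and anti-CD3/CD28 beads. Cells were then analysed by two-colour combinatorial multimer staining on lymphocyte/single/live/CD8 gates.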

LPRYFNVTL
Healthy Donors: number of times a response was detected/number of investigated HLA matched individuals (HLA-B7 restriction): 1/13

VTLRKRWVK
Healthy Donors: number of times a response was detected/number of investigated HLA matched individuals (HLA-A11 restriction): 1/7

SLFSNLMPK
Healthy Donors: number of times a response was detected/number of investigated HLA matched individuals (HLA-A11 restriction): 2/7A11

KMALHGLPR
Healthy Donors: number of times a response was detected/number of investigated HLA matched individuals (HLA-A3 restriction): 1/14

NLPAYSVARV
Healthy Donors: number of times a response was detected/number of investigated HLA matched individuals (HLA-A2 restriction): 1/16

TVLGRKMTPK
Healthy Donors: number of times a response was detected/number of investigated HLA matched individuals (HLA-A3 restriction): 1/14
